Eleven molecules from ChEMBL document CHEMBL4261490, “Exploring the links between peptoid antibacterial activity and toxicity” (Medchemcomm, 2017) can be followed below.

A short description of data set [1]: Cytotoxicity against human HaCaT cells assessed as reduction in cell viability pretreated for 1 hr followed by DMEM addition measured after 24 hrs by alamar blue assay. As to conditions: read-out: ED50. The format is cell-based. Put shortly: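 HaCaT keratinocytes are grown in DMEM high glucose with 10% FBS and 1% P/S and seeded at 2x10^4 cells/well 24 h before treatment. Compound dilution series run 2–100 µM (5 mM DMSO stocks) in 50 µL for 1 h, then medium is added for 24 h at 37 °C, 5% CO2. alamarBlue is read after 1 h (Ex 540/Em 620). Triplicate, ≥2 occasions; ED50 from dose-response; amphotericin B positive control.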
For orientation: Resazurin is reduced to fluorescent resorufin, in cell work by metabolically active cells.

Data set [2] can be described thus: Cytotoxicity against human HepG2 cells assessed as reduction in cell viability pretreated for 1 hr followed by DMEM addition measured after 24 hrs by alamar blue assay. It is filed as cell-based. As to conditions: read-out: ED50. The essentials:
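HepG2 cells are kept in DMEM high glucose with 10% heat-inactivated FBS and 1% P/S at 37 °C, 5% CO2, and seeded at 2x10^4 cells/well one day ahead. They are exposed to compounds (100 to 3 µM, from 5 mM DMSO stocks) in 50 µL for 1 h. Medium is then added and cells incubated 24 h. alamarBlue is read after 2 h (Ex 560/Em 600). Triplicate on ≥2 occasions; ED50 from dose-response; DMSO negative control.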

For a further data set, the system named is Staphylococcus aureus. Put plainly: Antibacterial activity against Staphylococcus aureus 3R7089 strain Oxford/ATCC 9144 incubated for 16 hrs under shaking condition. As to conditions: 3R7089 strain Oxford/ATCC 9144, 16 h. It is filed as functional. The essentials:
(§1)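 Broth microdilution (Andrews method) in Iso-sensitest broth. Overnight cultures are adjusted to A650 0.07 (0.5 McFarland) and diluted ten-fold. Compounds come from 5 mM DMSO stocks, 2-fold serially diluted, final 2–100 μM in a 1:1 inoculum:compound mix. Incubation is 37 °C for 16 h with shaking. MIC is the lowest concentration giving complete growth inhibition, read by absorbance; triplicate.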

Data set [3] relates to Staphylococcus epidermidis. Nature of the data set: Antibacterial activity against Staphylococcus epidermidis clinical isolate incubated for 16 hrs under shaking condition. The format is functional. The essentials:
as §1

Data set [4] can be described thus: Selectivity index, ratio of ED50 for human HaCaT cells to MIC for Escherichia coli K-12 W3110 ATCC 27325. Particulars: read-out: Selectivity Index. The format is toxicity.
The nature of data set [5]: Selectivity index, ratio of ED50 for human HaCaT cells to MIC for Staphylococcus aureus 3R7089 strain Oxford/ATCC 9144. As to conditions: read-out: Selectivity Index. The format is toxicity.
The nature of data set [6]: Selectivity index, ratio of ED50 for human HaCaT cells to MIC for Staphylococcus epidermidis clinical isolate. It is filed as toxicity. As to conditions: read-out: Selectivity Index.
Data set [7] can be described thus: Selectivity index, ratio of ED50 for human HepG2 cells to MIC for Staphylococcus aureus 3R7089 strain Oxford/ATCC 9144. The format is toxicity. As to conditions: read-out: Selectivity Index.
Data set [8] can be described thus: Selectivity index, ratio of ED50 for human HepG2 cells to MIC for Staphylococcus epidermidis clinical isolate. As to conditions: read-out: Selectivity Index. It is filed as toxicity.
The test system of another data set is Pseudomonas aeruginosa. Nature of the data set: Antibacterial activity against Pseudomonas aeruginosa PAO1 ATCC 15692 incubated for 16 hrs under shaking condition. The format is functional. Particulars: PAO1 ATCC 15692, 16 h. Put shortly:
as §1

The nature of data set [9]: Selectivity index, ratio of ED50 for human HaCaT cells to MIC for Pseudomonas aeruginosa PAO1 ATCC 15692. The format is toxicity. Particulars: read-out: Selectivity Index.
Data set [10] can be described thus: Selectivity index, ratio of ED50 for human HepG2 cells to MIC for Escherichia coli K-12 W3110 ATCC 27325. It is filed as toxicity. Particulars: read-out: Selectivity Index.
The nature of data set [11]: Selectivity index, ratio of ED50 for human HepG2 cells to MIC for Pseudomonas aeruginosa PAO1 ATCC 15692. As to conditions: read-out: Selectivity Index. It is filed as toxicity.

Structures are written as SMILES. In brackets after ≈: the same amount, converted by molar mass. Square brackets hold non-standard residues; d marks the D form. Peptide text beside a SMILES is read from it. Gly(Nα-4-Cl-benzyl) = O=C(O)CNCc1ccc(Cl)cc1; Gly(N-(CH2)6NH2) = NCCCCCCNCC(=O)O; N(isopentyl)Gly = CC(C)CCNCC(=O)O; Nspe = C[C@H](NCC(=O)O)c1ccccc1; NhArg = N=C(N)NCCCCNCC(=O)O; Nlys = NCCCCNCC(=O)O

Usually MIC stands for the smallest concentration in the dilution series that meets the test's criterion for growth inhibition. Read a high MIC as a less susceptible organism. With `CC(c1ccccc1)N(CC(=O)N(CCCCN)CC(=O)N(CC(=O)N(CC(=O)N(CCCCN)CC(=O)N(CC(=O)N(CC(N)=O)[C@@H](C)c1ccccc1)Cc1ccc(F)cc1)C(C)c1ccccc1)Cc1ccc(F)cc1)C(=O)CN(Cc1ccc(F)cc1)C(=O)CNCCCCN` (single isomer, unassigned), the CC50 at 24 h worked out at 52 µM in data set [1] and 36 µM in [2]. Further, the MIC in the data set on Staphylococcus aureus was found to be 3 µM (≈ 4.14 µg/mL); in data set [3], 2 µM (≈ 2.76 µg/mL). Moreover, the selectivity ratio in [4] was 2; in data set [5], 17; in [6], 26; in [7], 12; in [8] it was 18.

`C[C@H](c1ccccc1)N(CC(N)=O)C(=O)CN(C(=O)CN(CCCCN)C(=O)CN(C(=O)CN(C(=O)CN(CCCCN)C(=O)CN(C(=O)CN(C(=O)CNCCCCN)[C@H](C)c1ccccc1)[C@@H](C)c1ccccc1)[C@H](C)c1ccccc1)[C@@H](C)c1ccccc1)[C@H](C)c1ccccc1` (stereo in doubt): the CC50 at 24 h in data set [1] and in data set [2] was over 100 µM each time. Moreover, the MIC was over 100 µM in the data set with Pseudomonas aeruginosa and 2 µM (≈ 2.74 µg/mL) with Staphylococcus aureus. In addition, the selectivity ratio came to 8 in [4]; 1 in [9]; 50 in [5]; 50 in data set [6]; 8 in data set [10]; 1 in data set [11]. Also, the selectivity ratio in data set [7] and in data set [8] was 50 throughout.

As to `C[C@@H](c1ccccc1)N(CC(N)=O)C(=O)CN(C(=O)CN(CCCCCCN)C(=O)CN(C(=O)CN(C(=O)CN(CCCCCCN)C(=O)CN(C(=O)CN(C(=O)CN(CCCCCCN)C(=O)CN(C(=O)CN(C(=O)CNCCCCCCN)[C@@H](C)c1ccccc1)[C@@H](C)c1ccccc1)[C@@H](C)c1ccccc1)[C@@H](C)c1ccccc1)[C@@H](C)c1ccccc1)[C@@H](C)c1ccccc1)[C@@H](C)c1ccccc1` (H-[Gly(N-(CH2)6NH2)][Nspe][Nspe][Gly(N-(CH2)6NH2)][Nspe][Nspe][Gly(N-(CH2)6NH2)][Nspe][Nspe][Gly(N-(CH2)6NH2)][Nspe][Nspe]-NH2), the selectivity ratio in data set [9] was determined as 0; in data set [5], 12; in data set [6], 12; in data set [11], 1; in data set [7], 21; in [8], 21.

As to `NCCCCNCC(=O)N(CC(=O)N(CC(=O)N(CCCCN)CC(=O)N(CC(=O)N(CC(=O)N(CCCCN)CC(=O)N(CC(=O)N(CC(=O)N(CCCCN)CC(=O)N(CC(=O)N(CC(N)=O)Cc1cccc(F)c1)Cc1cccc(F)c1)Cc1cccc(F)c1)Cc1cccc(F)c1)Cc1cccc(F)c1)Cc1cccc(F)c1)Cc1cccc(F)c1)Cc1cccc(F)c1`, the selectivity ratio stood at 1 in data set [4]; 1 in data set [9]; 4 in [5]; 8 in [6]; 1 in data set [10]; 1 in data set [11]. In addition, the values for the selectivity ratio in [7] and in data set [8] were 3 and 6, respectively.

In the case of `C[C@@H](c1ccccc1)N(CC(N)=O)C(=O)CN(C(=O)CN(CCCCNC(=N)N)C(=O)CN(C(=O)CN(C(=O)CN(CCCCNC(=N)N)C(=O)CN(C(=O)CN(C(=O)CN(CCCCNC(=N)N)C(=O)CN(C(=O)CN(C(=O)CNCCCCNC(=N)N)[C@@H](C)c1ccccc1)[C@@H](C)c1ccccc1)[C@@H](C)c1ccccc1)[C@@H](C)c1ccccc1)[C@@H](C)c1ccccc1)[C@@H](C)c1ccccc1)[C@@H](C)c1ccccc1` (H-[NhArg][Nspe][Nspe][NhArg][Nspe][Nspe][NhArg][Nspe][Nspe][NhArg][Nspe][Nspe]-NH2), in data set [1], the CC50 at 24 h is 20 µM. Further, the selectivity ratio came out at 3 in data set [4]; 2 in data set [9]; 20 in data set [5]; 20 in data set [6]; 2 in data set [10]; 1 in data set [11]. Besides, the selectivity ratio in [7] and in [8] was 12 each time.

As for `NCCCCNCC(=O)N(CC(=O)N(CC(=O)N(CCCCN)CC(=O)N(CC(=O)N(CC(=O)N(CCCCN)CC(=O)N(CC(=O)N(CC(N)=O)Cc1ccc(Cl)cc1)Cc1ccc(Cl)cc1)Cc1ccc(Cl)cc1)Cc1ccc(Cl)cc1)Cc1ccc(Cl)cc1)Cc1ccc(Cl)cc1` (H-[Nlys][Gly(Nα-4-Cl-benzyl)][Gly(Nα-4-Cl-benzyl)][Nlys][Gly(Nα-4-Cl-benzyl)][Gly(Nα-4-Cl-benzyl)][Nlys][Gly(Nα-4-Cl-benzyl)][Gly(Nα-4-Cl-benzyl)]-NH2), the selectivity ratio in data set [9] came out at 1; in data set [5], 7; in [6], 11; in [11] it was 1; in data set [7], 8; in [8] it was 12.

With `NCCCCNCC(=O)N(CC(=O)N(CC(=O)N(CCCCN)CC(=O)N(CC(=O)N(CC(=O)N(CCCCN)CC(=O)N(CC(=O)N(CC(N)=O)Cc1ccccc1)Cc1ccccc1)Cc1ccccc1)Cc1ccccc1)Cc1ccccc1)Cc1ccccc1`, the CC50 at 24 h in [1] and in [2] was over 100 µM in each case. In addition, the MIC against Pseudomonas aeruginosa is over 100 µM. Besides, the selectivity ratio in data set [4] is 2; in data set [9] it was 1; in [5] it was 4; in [6] it was 17; in data set [10], 2; in data set [11], 1. Further, the results for the selectivity ratio in [7] and in [8] were 4 and 17, respectively.

For the molecule `CC(c1ccccc1)N(CC(=O)N(CCN)CC(=O)N(CC(=O)N(CC(=O)N(CCN)CC(=O)N(CC(=O)N(CC(N)=O)[C@@H](C)c1ccccc1)[C@@H](C)c1ccccc1)C(C)c1ccccc1)[C@@H](C)c1ccccc1)C(=O)CN(C(=O)CNCCN)C(C)c1ccccc1` (single isomer, unassigned), the CC50 at 24 h in data set [1] and in data set [2] was over 100 µM in each case. Besides, the MIC was over 100 µM in the data set on Pseudomonas aeruginosa and 2 µM (≈ 2.57 µg/mL) in the data set with Staphylococcus aureus. Also, the selectivity ratio in data set [4] came out at 4; in [9], 1; in data set [5], 50; in data set [6], 8; in [10], 4; in data set [11] it was 1. For the same molecule, the selectivity ratio in data set [7] is 50; in data set [8], 8.

With `CC(c1ccccc1)N(CC(=O)N(CCCCN)CC(=O)N(CC(=O)N(CC(=O)N(CCCCN)CC(=O)N(CC(=O)N(CC(N)=O)[C@@H](C)c1ccccc1)[C@@H](C)c1ccccc1)Cc1ccc(F)cc1)Cc1ccc(F)cc1)C(=O)CN(C(=O)CNCCCCN)[C@@H](C)c1ccccc1` (single isomer, unassigned), the CC50 at 24 h in [1] was 65 µM; in data set [2] it was 43 µM. The MIC against Staphylococcus aureus was 3 µM (≈ 4.13 µg/mL); in data set [3], 2 µM (≈ 2.75 µg/mL). The selectivity ratio in data set [4] is 5; in data set [9] it was 3; in data set [5] it was 22; in data set [6], 33; in data set [10] it was 3; in data set [7], 14. Also, in data set [8], the selectivity ratio was 22.

Take `NCCCCNCC(=O)N(CC(=O)N(CC(=O)N(CCCCN)CC(=O)N(CC(=O)N(CC(=O)N(CCCCN)CC(=O)N(CC(=O)N(CC(N)=O)Cc1cccc(F)c1)Cc1cccc(F)c1)Cc1cccc(F)c1)Cc1cccc(F)c1)Cc1cccc(F)c1)Cc1cccc(F)c1`: the selectivity ratio in data set [4] amounted to 5; in data set [9], 3; in [5], 11; in data set [6] it was 32; in data set [10] it was 3; in [11], 2. Moreover, the selectivity ratio in data set [7] is 7; in data set [8] it was 22.

In turn, `CC(C)CCN(CC(=O)N(CC(N)=O)[C@@H](C)c1ccccc1)C(=O)CN(CCCCNC(=N)N)C(=O)CN(C(=O)CN(CCC(C)C)C(=O)CN(CCCCNC(=N)N)C(=O)CN(C(=O)CN(CCC(C)C)C(=O)CNCCCCNC(=N)N)[C@@H](C)c1ccccc1)[C@@H](C)c1ccccc1` (H-[NhArg][N(isopentyl)Gly][Nspe][NhArg][N(isopentyl)Gly][Nspe][NhArg][N(isopentyl)Gly][Nspe]-NH2) gave an MIC against Pseudomonas aeruginosa of over 100 µM.
